From article PMC11822521 (ACS Omega, 2025)

What was measured:
VHR [1] = biological target: T1, VHR (Homo sapiens, UniProt P51452); experiment: Michaelis–Menten kinetic assay of VHR with OMFP; format: biochemical; conditions: read-out: Michaelis–Menten constant (Km); OMFP as substrate of VHR
In short: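 Full-length human His8-VHR expressed in E. coli, fixed at 2.5 nM, with OMFP titrated. Enzyme preincubated 20 min at room temperature, then substrate added. Fluorescence (ex 485/em 535 nm) read kinetically for 10 min. Initial velocities were background-corrected against no-enzyme wells and fitted to the Michaelis–Menten equation.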

VHR [2] = biological target: T1, VHR; experiment: Isothermal titration calorimetry; format: binding; conditions: dissociation constant (KD), ITC; mean of two independent experiments ± SEM
In short: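 Run at 25 °C on full-length human VHR (His8-tagged, E. coli-expressed, Ni-NTA purified). Protein was 60–285 μM in PBS with 5% DMSO in the cell. Test compound (0.3–5 mM in the same buffer) was added as 20 injections of 6 μL. Baseline came from compound injected into buffer alone. KD was the mean of two independent runs.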

VHR [3] = biological target: T1, VHR; experiment: VHR dose–response inhibition assay with OMFP substrate; format: biochemical
In short: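 Ten-point curves, 100 μM to 5 nM final, in triplicate, with DMSO vehicle. Human His8-VHR (2.5 nM final) in pH 6 Bis-tris buffer with DTT and Tween-20 was preincubated with compound 20 min at room temperature. Reaction started with OMFP (6 μM final) and read at ex 485/em 535 nm for 10 min. Slopes were normalized to no-enzyme and vehicle controls and fitted to a four-parameter variable-slope model.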

T1 sequence (P51452 whole entry): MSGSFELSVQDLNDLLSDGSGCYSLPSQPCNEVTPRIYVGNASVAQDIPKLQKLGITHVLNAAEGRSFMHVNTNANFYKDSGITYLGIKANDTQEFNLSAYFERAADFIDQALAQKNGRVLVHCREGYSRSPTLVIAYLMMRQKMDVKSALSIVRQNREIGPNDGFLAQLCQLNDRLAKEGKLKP

Km (VHR [1]) [µM]	Kd (VHR [2]) [µM]	IC50 (VHR [3]) [µM]	Structure (SMILES)
5.4	–	–	COc1ccc2c(c1)Oc1cc(OP(=O)(O)O)ccc1C21OC(=O)c2ccccc21 (stereo not drawn) [OMFP, 3-O-methylfluorescein phosphate]
–	7.6 ± 0.2	4.1 ± 1.8	O=P(O)(O)C(F)(F)c1cccc(-c2cccc(-c3cscn3)c2)c1 [SBP-4929, (Difluoro(3′-(thiazol-4-yl)-[1,1′-biphenyl]-3-yl)methyl)phosphonic Acid]
